Converted amounts (≈) assume the structure as drawn.
Tests used:
[1] = system: Wistar rats; test: Evaluation of hepatoprotective potential; format: in vivo; conditions: male Wistar rats, 21 d oral
Method in brief: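 Male Wistar rats (180-200 g), acclimatized 1 wk, randomized into 8 groups of 6. Oral suspensions in 1% sodium CMC for 21 d: INH 150 mg/kg/day, prodrugs and physical mixtures equimolar to INH, saline control. On day 22, rats were fasted overnight, bled retrobulbarly and sacrificed. Endpoints: serum ALT/AST, TG, cholesterol; liver SOD, GSHPx, MDA; blinded H&E histology.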

[2] = system: aspartate aminotransferase (AST); test: Estimation of serum aspartate aminotransferase; format: in vivo, Wistar rats; conditions: 21 d oral, mean ± SEM
Method in brief: (§1)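 Serum aminotransferases were measured colorimetrically with commercial kits (Reitman–Frankel method). Male Wistar rats (6/group) were dosed orally for 21 d in 1% sodium CMC, INH 150 mg/kg/day, test compounds equimolar. Blood was drawn retrobulbarly after an overnight fast on day 22. Mean ± SEM; one-way ANOVA with Dunnett's test versus the INH group.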

[3] = In vitro stability in phosphate buffer; format: physicochemical; conditions: 0.05 mol/L phosphate buffer, 37 °C, till 6 h, HPLC
Method in brief: (§2)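 5 mL aliquots were replaced with fresh buffer at 0, 15, 30, 45, 60 min, then every 30 min to 3 h (HCl) or 6 h (phosphate). Analysed by reverse-phase C18 HPLC against 10-100 μg/mL calibration curves; triplicate.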

[4] = system: superoxide dismutase (SOD); test: Liver superoxide dismutase activity, hepatoprotective study; format: in vivo, Wistar rats; conditions: 21 d oral; for Level of SOD re-established: dose equimolar to INH 150 mg/kg/day
[5] = In vitro stability in HCl buffer; format: physicochemical; conditions: 0.05 mol/L HCl, 37 °C, till 3 h, HPLC
Method in brief: as §2

[6] = In vitro release kinetics in rat intestinal homogenates; format: in vitro ADME; conditions: for % Prodrug hydrolysed / K ± SD (hydrolysis rate constant): rat intestinal homogenates; for % Prodrug hydrolysed: over 6 h; for K ± SD (hydrolysis rate constant): first-order kinetics, average of three readings; for half-life: rat, intestinal homogenates
Method in brief: (§3)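 Incubations in rat stomach homogenate ran up to 3 h; those in intestinal homogenate ran up to 6 h. Intact prodrug and released INH were quantified simultaneously by validated reverse-phase C18 HPLC using prodrug-specific mobile phases at 1 mL/min with UV detection. Percent hydrolysed and INH released came from calibration curves. Rate constants, half-lives and kinetic order were calculated; samples were run in triplicate.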

[7] = system: alanine aminotransferase (ALT); test: Estimation of serum alanine aminotransferase; format: in vivo, Wistar rats; conditions: 21 d oral, mean ± SEM
Method in brief: as §1

[8] = system: malondialdehyde (MDA); test: Assay of lipid peroxidation products in liver; format: in vivo, Wistar rats; conditions: 21 d oral, treated groups vs INH-treated group
Method in brief: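 Hepatic lipid peroxidation was measured as thiobarbituric-acid-reactive MDA (Ohkawa method). 1,1,3,3-tetraethoxypropane was the standard, and results were expressed as micromoles per gram of tissue. Livers came from male Wistar rats (6/group) given oral suspensions in 1% sodium CMC for 21 d, INH 150 mg/kg/day, test compounds equimolar. Mean ± SEM; one-way ANOVA/Dunnett versus the INH group.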

[9] = In vitro release in rat stomach homogenates; format: in vitro ADME; conditions: till 3 h
Method in brief: as §3

[10] = system: glutathione peroxidase (GSHPx); test: Liver glutathione peroxidase, hepatoprotective study; format: in vivo, Wistar rats; conditions: 21 d oral; for Level of GSHPx re-established: dose equimolar to INH 150 mg/kg/day
[11] = system: rat liver; test: Histopathological analysis of rat liver; format: in vivo, Wistar rats; conditions: H&E-stained liver sections, 21 d oral
Method in brief: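 Male Wistar rats (180-200 g), acclimatized 1 wk at 24 ± 1 °C, 45%-55% humidity, 12:12 h light/dark; 8 groups of 6. Oral dosing for 21 d as a suspension in 1% sodium CMC, with doses equimolar to the parent drug. On day 22, rats were fasted overnight, bled and sacrificed. Liver was washed in ice-cold saline, fixed in 10% formalin, sectioned, H&E-stained and photographed under light microscopy.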

[12] = In vivo release studies after oral administration of NI; set-up: species or system Wistar rats
Method in brief: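 Male Wistar rats were fasted 24 h and housed individually in metabolic cages. They received an oral suspension of test compound in 1.0 mL saline, 309 mg/kg (equimolar to INH). EDTA blood was collected at 0 min, every 15 min for 1 h, every 2 h to 10 h, and at 24 h. Samples were spun 5000 rpm at 0-5 °C, methanol-precipitated and analysed by HPLC. Urine and faeces were pooled over 24 h.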

[13] = Aqueous solubility; format: physicochemical; conditions: aqueous (water)

| SMILES | Hepatoprotective potential assessment (overall) [1] | AST level [2] [U/L] | Stability in phosphate buffer, pH 7.4 [3] | Level of SOD re-established [4] [%] | Stability in HCl buffer, pH 1.2 [5] | % Prodrug hydrolysed [6] [%] | K ± SD (hydrolysis rate constant) [6] [min⁻¹] | half-life [6] [h] | ALT level [7] [U/L] | Effect on MDA level (in words) [8] | Release of INH in stomach homogenates [9] | Level of GSHPx re-established [10] [%] | Liver histopathology findings [11] | solubility [13] [mg/mL] | further results |
| --- | --- | --- | --- | --- | --- | --- | --- | --- | --- | --- | --- | --- | --- | --- | --- |
| CC(=O)NC(CS)C(=O)NNC(=O)c1ccncc1 (stereo not shown) [NI, N-{1-mercaptomethyl-2-oxo-2-[N’-(pyridine-4-carbonyl)-hydrazino]-ethyl}-acetamide] | noteworthy effects | 46 ± 7.30 | Stable | 93.39 | Stable | 94.93 | 0.0034 | 3.89 | 48 ± 4.50 | better compared to that achieved with MI | Negligible | 100 | reversal of such pathology, with no evidence of necrosis, inflammation or fibrosis | 104 (≈ 368 mM) | INH in urine and faeces samples ([12]; 24 h pooled samples): without any presence; Intact NI in urine and faeces samples ([12]; 24 h pooled samples): not observed; Time at which intact NI completely disappeared from blood ([12]; Wistar rats, blood): 7.5 to 9 h; Time from which concentration of intact NI in blood started declining ([12]; Wistar rats, blood): 5.5 to 6.5 h; Time of appearance of intact NI in blood ([12]; Wistar rats, blood): 2 to 2.5 h |
| CSCCC(N)C(=O)NNC(=O)c1ccncc1 (stereo not shown) [MI, Isonicotinic acid N’-(2-amino-4-methylsulfanyl-butyryl)-hydrazide] | moderate effects |  | Stable | 88.69 | Stable | 86.55 | 0.0051 | 3.02 |  |  | Negligible | 93.87 | minimal inflammation, with minimal portal triaditis and mild dilation of blood sinusoids | 114 (≈ 425 mM) |  |
| CC(S)C(=O)NCC(=O)NNC(=O)c1ccncc1 (stereo not shown) [MGI, 2-Mercapto-N-{2-oxo-2-[N’-(pyridine-4-carbonyl)-hydrazino]-ethyl}-propionamide] | moderate effects |  | Stable | 71.98 | Stable | 70.11 | 0.0033 | 3.62 |  | better compared to that achieved with MI | Negligible | 91.83 | minimal inflammation, with minimal portal triaditis and mild dilation of blood sinusoids | 94 (≈ 333 mM) |  |
| NNC(=O)c1ccncc1 [INH, isoniazid, reference compound] |  | 148 ± 7.60 |  |  |  |  |  |  | 144 ± 7.70 | significantly higher |  |  | all these pathological changes were noticed | 135 (≈ 984 mM) | Effect on level of SOD (in words) [4]: significantly lower; Effect on level of GSHPx (in words) [10]: significantly lower |
